# Lmaj promast: Leishmania major promastigote growth inhibition, primary screen. Leishmania major promastigotes, resazurin fluorescence viability. inhibition, % at 10 µM. hit rate 9% among 200,000. AID 1063, 2008; in the data active means inhibition above about 50%;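 further: promastigotes grown with compound for 44 hours at 28 °C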
# bCat nuc transl: modulators of beta-catenin nuclear translocation, primary screen, imaging, HeLa cells, immunofluorescence, high-content. nuclear translocation activity, % at 5 µM. hit rate 0.3% among 190,000;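 active means nuclear translocation activity above 50% at 5 µM, with a well cell count of 50 or more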;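 further: per-cell ratio of nuclear to cytoplasmic median beta-catenin stain intensity; plate controls were DMSO negative control for no effect and GSK-3 inhibitor IX positive control for full effect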
#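 System: Human HeLa cells, endogenous beta-catenin | Compound dosing: 5 µM primary, 0.02–20 µM confirmation | Timing: 24 h compound exposure at 37°C, 5% CO2 | Measured by: Fluorescence imaging of beta-catenin antibody stain plus DAPI | Read-out basis: % activation of per-cell nuclear versus cytoplasmic median beta-catenin signal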
# MT stabilizer: microtubule stabilizers in HeLa cells, primary screen, imaging, high-content imaging. % tubulin-high responders, % at 10 µM. HeLa tubulin immunostaining HCS, 24 h; share of cells brighter than vehicle mean+2SD. hit rate 0.83% among 200,000;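 active means plate Z-score above 3 for both tubulin-high and condensed-nucleus cell shares, with cell loss under 80%, at 10 µM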;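 further: anti alpha tubulin signal scored within the nucleus-defined area of each cell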
# Dynein transport: inhibitors of GR-EGFP nuclear translocation, primary screen, dynein cargo transport inhibitor project, imaging, high-content, 3617.4 mouse cells; test concentration mostly 20 µM; stimulated with dexamethasone, 1 µM; stronger effect = lower value; z-score, hits read low; hit rate 0.47% among 220,000; AID 1381, 2008;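 active means plate z-score of nuclear minus cytoplasmic receptor signal below a set negative limit, without overly bright fluorescence or cell loss, cut at about -3.5 in these data, passing the limit was not always enough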;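 further: z-score of nuclear minus cytoplasmic ring GR-EGFP intensity difference per well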
#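 medium = tetracycline-free induction medium containing charcoal-stripped FBS | probe or stimulus = dexamethasone, 1.0 µM final | timing = 48 h induction, then 1 h compound, then 30 min agonist, 37 °C | detection = automated 10x imaging of fixed Hoechst-stained cells | read-out basis = nuclear versus cytoplasmic GR-EGFP signal, averaged per well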
# HSV augment: enhancers of HSV replication in host cells, fold increase, host cell viability | HSV replication augmentation in cells | maximum fold increase | hit rate 0.005% among 220,000; in the data active means maximum fold increase above about 1.5; tested in PC3 cells
# Active calls of the source: *; i = inactive; u = inconclusive; x = not tested or not shown. Most compounds without a hit are left out; they make up all but 8.9% or so of the library.
SMILES,Lmaj promast,bCat nuc transl,MT stabilizer,Dynein transport,HSV augment
O=C(c1ccc(Cn2c(=O)[nH]c3ccsc3c2=O)cc1)N1CCN(c2ccccc2)CC1,7.6,-0.8,2.9,-0.346,i
Cc1ccc(-n2nnc3c(SCC(=O)NCC4CCCO4)ncnc32)cc1 (stereo unspecified),85.9*,x,1.5,0.0276,i
COc1ccc(/C=C2/CCc3ccccc3C2=O)cc1OC,52.4*,0.5,1.6,-0.345,i
OCC1(CCCc2ccccc2)CCN(Cc2cc(F)ccc2F)CC1,82.8*,0.0,4.5,-1.29,i
Cc1ccc(C(C)C)c(OCCCN2C(=O)NC(C)(C)C2=O)c1,5.5,x,1.2,-0.578,i
O=C(CCCOc1ccc(Cl)cc1Cl)N/N=C/c1ccco1,18.6,-1.3,2.3,0.279,i
C=CCN(c1ccccc1)S(=O)(=O)c1ccc(Cl)c(C(=O)OCC(=O)c2[nH]c(C)c(C(C)=O)c2C)c1,75.7*,x,3.2,0.689,i
COCCCn1c(SCCc2ccccc2)nc2cc(OC)c(OC)cc2c1=N,50.9*,1.0,3.5,0.336,i
O=C(CSc1nc2ccccc2c(=O)n1-c1ccc(F)cc1F)Nc1ccc2c(c1)CCC2,99.0*,x,2.7,-0.133,i
Cc1ccc(NC(=S)NCCC(c2ccccc2)c2ccccc2)c(C)c1,65.8*,-0.2,2.1,0.121,u
CCCCn1c2nc3ccccc3nc2c2c(=O)n(C(C)CC)cnc21 (stereo unspecified),5.5,0.6,1.3,-1.07,i
COc1ccc(-n2nc(C(N)=O)c(O)cc2=O)cc1,-7.8,1.5,2.1,0.0406,i
COc1ccc(Cn2c(O)c(C=Nc3ccc(C)cc3)c3ccccc3c2=O)cc1,92.3*,x,2.7,-0.0715,i
C=C(C)COc1ccc(-c2[nH]ncc2-c2ccc(Br)cc2)c(O)c1,0.7,38.9,18.6*,-0.58,i
CCCC1(C)Nc2ccccc2-c2nc3ccccc3n21 (stereo unspecified),85.4*,0.8,2.6,-0.578,i
CCOC(=O)c1c(OCC)[nH]c2c1cc(O)c1ccccc12,99.0*,-1.6,1.8,0.334,i
c1ccc(-c2csc3nnc(SCc4ccc5c(c4)OCCO5)n23)cc1,56.3*,-1.6,4.2,-0.414,i
CCCN1CCN(C(=O)Cn2cnc3ccc(S(=O)(=O)N4CCC(C)CC4)cc3c2=O)CC1,93.5*,2.3,1.5,0.557,i
C=CCNc1nc(C(=O)OCC)nc2ccccc12,7.7,-0.8,3.8,0.93,i
CCC1=C(OC(=O)N(CC)CC)N2C(=O)OC(=NCC(=O)OC)[C@]2(Cc2ccccc2)[C@H]2C1=CC[C@H]1C(=O)N(CC(=O)OC)C(=O)[C@H]12,x,0.2,x,0.42,i
CCN1c2ccccc2N(C)C1(C)c1ccccc1 (stereo unspecified),98.6*,0.3,3.4,-3.26,i
COc1ccc(OC)c(S(=O)(=O)N(C)CC(=O)Nc2cc(Cl)ccc2OC)c1,99.6*,0.4,1.4,-0.994,i
COC(=O)C1C2C=CC3(CN(c4ccc(Cl)c(F)c4)C(=O)C13)O2 (stereo unspecified),-3.7,-1.8,4.0,0.201,i
CCN=C1S/C(=C\c2ccc(OC)c(OCC)c2)C(=O)N1CC,69.6*,x,2.4,0.89,i
O=C(CSc1nnc(-c2ccccc2)c(-c2ccccc2)n1)NCc1ccco1,17.0,-2.1,42.7*,-1.34,i
SMILES,Lmaj promast,bCat nuc transl,MT stabilizer,Dynein transport,HSV augment
Nc1ccc(OC(=O)Nc2ccc(O)cc2)cc1,x,-0.9,x,0.382,i
Cc1ccsc1C(=O)N(c1nc2ccccc2s1)c1c(C)cccc1C,100.3*,-2.0,1.8,-0.994,i
CN1CCC(OC(=O)COc2ccccc2)CC1,-0.6,-3.2,3.1,1.44,i
O=C(c1ccc2c(Cl)c3c(nc2c1)CCCC3)N1CCC(N2CCCCC2)CC1,30.2,-2.3,6.0,-3.12,i
COc1ccc(NC(=O)C2CCCO2)cc1Cl (stereo unspecified),-3.3,0.4,1.4,-0.635,i
O=C(COC(=O)CNC(=O)c1ccccc1)Nc1ccccc1Cl,-5.8,3.6,4.8,1.17,i
Cc1ccc(-c2noc(CSc3nnc(CCc4ccccc4)n3-c3ccccc3)n2)cc1,12.3,-0.5,1.6,0.764,i
N#Cc1nc(-c2ccccc2F)oc1NCc1cccc2c1OCO2,-6.3,-2.7,3.5,-0.349,i
Cc1cc(NC(=O)CSc2nnc3c(C)cc4c(C)ccc(C)c4n23)no1,1.7,94.1*,57.0*,1.57,i
CCCn1c(NC(=O)C2CCN(S(=O)(=O)c3cccs3)CC2)nc2ccccc21,96.9*,0.3,3.4,1.57,i
CCC(C)NCCOCCOc1ccc(F)cc1 (stereo unspecified),94.8*,x,3.4,-0.173,i
Cc1ccc(-n2c3nc(=O)[nH]c(=O)c-3cc3cc([N+](=O)[O-])ccc32)cc1,94.9*,3.7,11.8,-2.02,i
CCn1ncc(/C=N\NC(=O)COc2ccccc2)c1C,-5.8,4.8,2.3,1.22,i
COCCCn1c(=NC(=O)c2ccncc2)c(C#N)cc2c(=O)n3cccc(C)c3nc21,19.7,x,3.6,0.728,i
CC1=NN(C(=O)c2c(Br)cnn2C)C(O)(C(F)(F)F)C1 (stereo unspecified),-4.7,x,2.7,0.352,i
CCOc1cc(CNC2CCCC2)c(Cl)cc1OCC(=O)Nc1ccccc1,89.2*,-0.2,3.2,-1.23,i
O=C(N/N=C/c1ccc([N+](=O)[O-])o1)c1cc2c(ccc3ccccc32)o1,98.7*,6.3,3.1,-0.515,i
O=C(Nc1ccccc1NC(=O)NC1CCCCC1)NC1CCCCC1,22.7,-0.6,2.1,-0.0459,i
CCN(CC)CCNC(=S)Nc1ccc2nc3n(c(=O)c2c1)CCCCC3,3.2,-0.5,3.2,-0.431,i
CCOc1ccc(/C=N/OCC(=O)NC(c2ccccc2)c2ccccc2)cc1,77.0*,x,2.4,-0.766,i
COc1ccc(C(C(=O)NC2CCCCC2)N(C(=O)Cc2c[nH]c3ccccc23)c2ccccc2C)cc1OC (stereo unspecified),94.8*,-1.0,1.9,0.279,i
O=[N+]([O-])c1ccc(N/N=C\c2ccccc2OCc2ccccc2)cc1,53.4*,-4.0,4.6,-0.0389,i
COc1ccc(-c2onc(C)c2-c2cnn(-c3ccccc3)c2)c(O)c1,-4.0,-0.9,3.2,-0.187,i
Cc1noc(C)c1COc1cccc(C(=O)NCCc2c[nH]c3ccccc23)c1,19.6,-1.4,23.9*,0.366,i
COC(=O)N1CCN(c2ccc(Cl)c(Cl)c2)CC1,21.0,x,2.0,-0.631,i
Cc1nc2ccccn2c1C(=O)NNS(=O)(=O)c1ccc(C(C)(C)C)cc1,25.3,-1.5,1.5,-0.532,i
CC(=O)c1ccc(OC(=O)C(CCS(C)(=O)=O)N2C(=O)c3ccccc3C2=O)cc1 (stereo unspecified),67.4*,x,2.4,-2.57,i
CC(C)c1ccc(N2C=Nc3ccc(C(C)C)cc3C2)cc1,x,0.2,x,-0.0561,i
